# HGIII-sPLA2 inh: Inhibits HGIII-sPLA2 liposome hydrolysis, primary screen | Q9NZ20 | 370,000 compounds, 0.56% hits | inhibition, % at 12.2 µM | QFRET BODIPY PC-A2 liposome hydrolysis, fluorescence;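 active = inhibition above mean plus 3 SD of compounds lying within the high and low control bounds, cut at about 19% in these data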;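 also: 0% = median of test compound wells and 100% = no enzyme DMSO wells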
# HTR2A ag: mouse HTR2A agonism via beta-arrestin recruitment | 360,000 compounds, 0.66% hits | P35363 | activation, % at 7.6 µM | CHO-K1 mHTR2A beta-arrestin complementation, luminescence; percent of 30 µM serotonin response | AID 624169;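 active = activation above a run cutoff, the mean activation of all tested compounds plus 3 SD, cut at about 14% in these data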;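 also: 0% = plate median of compound wells and 100% = 30 µM serotonin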
# NRP1-CendR mod: modulators of CendR peptide binding to human neuropilin-1 | O14786 | FAM-RPARPAR peptide binding to NRP-1, fluorescence polarization | inhibition, % at 25 µM | 360,000 compounds, 0.85% hits;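 active = inhibition or corrected inhibition above about 18%, plus a signal ratio from 0.5 to 1.5, limit read from the data, passing the limit was not always enough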
# M18AAP inhibitor: blocks P. falciparum M18 aspartyl aminopeptidase; inhibition, % at 7.35 µM; 290,000 compounds, 1.2% hits; recombinant PfM18AAP, H-Glu-NHMec fluorogenic cleavage; AID 1822;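 active = inhibition above the campaign mean inhibition over all tested compounds plus 3 SD, cut at about 28% in these data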;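 also: 0% = plate median of test compound wells and 100% = 2 mM ZnCl2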
# Arr AP2 block: blocks beta-arrestin peptide binding to AP2 adaptin; 340,000 compounds, 0.31% hits; inhibition, % at 10 µM; FITC-arrestin peptide / GST-AP2 beads, flow cytometry; AP2 beta2 appendage carries R879A mutation;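 active = inhibition above a set limit, near 3 SD of compounds lacking own fluorescence, cut at about 54% in these data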;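 also: plate controls were DMSO wells for no effect and 5 µM unlabelled arrestin peptide for full effect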
#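 system = GST-tagged AP2 beta2-adaptin appendage (R879A) on 4 µm glutathione beads | reagent = FITC-labelled arrestin peptide probe, 50 nM final | schedule = compound with beads 12 min RT, then probe 1 h RT | signal = HyperCyt-sampled flow cytometry, FL1 channel, ex 488/em 535 nm | read-out = percent response from loss of bead-bound FITC fluorescence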
# Hep lipid drop: modulators of hepatic lipid droplet formation | AID 1656 | inhibition, % at 6.5 µM | 240,000 compounds, 0.4% hits | AML12 mouse hepatocytes, oleate lipid droplets, BODIPY imaging;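 active = lipid droplet intensity inhibited by at least 50%, with more than 500 cells counted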
#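 Test system: AML12 mouse liver cells; schedule: overnight exposure; technique: high-content imaging of BODIPY-stained droplets and DAPI nuclei; read-out: % inhibition of corrected integrated BODIPY droplet signal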
# Arr AP2 CP1: human beta-arrestin and AP2 interaction inhibition, cherry pick; 1,300 compounds, 2% hits; inhibition, % at 10 µM; shares compounds with Arr AP2 block; GST-AP2 beads, FITC arrestin peptide binding, flow cytometry; GST-fused beta2-adaptin appendage, R879A mutant;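 active = inhibition above a set limit, roughly 3 SD of non-fluorescent compound noise, cut at about 38% in these data; inactive = inhibition at or below that limit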;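 also: loss of bead fluorescence from 50 nM FITC arrestin peptide bound to appendage; 0% = negative control wells and 100% = excess unlabelled arrestin peptide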
# GST GSH counter: disrupts GST binding to glutathione beads, arrestin-AP2 artifact; shares compounds with Arr AP2 block; GST-fluorescein binding to GSH beads, fluorescence, counter-screen; inhibition, % at 10 µM; 1,300 compounds, 2% hits; AID 588338;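 active = inhibition above 50%, about 3 SD of the inhibition seen with non-fluorescent compounds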;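 also: fluorescein maleimide labelled GST captured on 4 micron glutathione beads; higher means more loss of bead fluorescence from quenching or blocked binding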
# Active calls of the source: *; · = not tested or not shown. An excerpt weighted towards active compounds, which were near 3.3% of everything screened.
SMILES,HGIII-sPLA2 inh,HTR2A ag,NRP1-CendR mod,M18AAP inhibitor,Arr AP2 block,Hep lipid drop,Arr AP2 CP1,GST GSH counter
CC(C)c1[nH]nc2c1C(c1ccc3c(c1)OCO3)NC2=O (stereo not given),5,·,·,·,·,·,·,·
CC(C)(C)NC(=O)C1Cc2ccccc2CN1C(=O)Nc1cccc(Cl)c1 (stereo not given),-3,-2,7,-4,18,·,·,·
COc1ccc(S(=O)(=O)N2CCCCC2)cc1NC(=O)c1cccc(S(=O)(=O)N2CC(C)OC(C)C2)c1 (stereo not given),1,-5,4,·,-2,·,·,·
COc1ccc2c3c(cccc13)N(C)N=C2C,-8,-4,63*,-5,62*,·,33,11
CSc1cccc(NC(=S)N(Cc2ccc(C)cc2)Cc2ccccn2)c1,6,3,1,-1,54*,6,-8,-9
CCOC(=O)C1=C(COC(=O)Cc2ccc(OC)c(OC)c2)NC(=O)NC1C (stereo not given),-6,3,4,·,38,·,-7,3
COc1cccc(NC(=O)c2ccc3nc(C)sc3c2)c1,-4,2,-12,-4,21,-9,·,·
Cc1ccc2[nH]c(=O)c(CN(CCCN3CCOCC3)C(=O)NC3CCCCC3)cc2c1,-3,-2,-13,6,-19,·,-9,-6
CCCCn1c(-c2ccco2)nc2oc3ccccc3c(=O)c2c1=O,-3,0,-6,-17,30,-10,·,·
CCCCNC(=O)N1c2ccccc2CC1C (stereo not given),-2,1,4,0,57*,-8,13,-9
COc1ccc(OC)c(NC(=O)CSc2ccc(-c3cccnc3)nn2)c1,0,-7,12,0,19,13,·,·
COc1ccccc1NS(=O)(=O)c1cccc(NC(=O)C2CC(=O)N(Cc3ccccc3)C2)c1 (stereo not given),-25,0,18,0,60*,11,-3,-12
Cc1cccc(C(=O)N/C(=C/c2ccco2)C(=O)N2CCCCCC2)c1,-15,3,-23,22,66*,-6,-2,11
COc1cc(OC)cc(C(=O)N[C@H](C(=O)Nc2nc(-c3ccc(OC)c(OC)c3)cs2)C(C)C)c1,-15,-1,-9,-4,-8,9,·,·
C/C=C/c1ccc(OCCOc2ccc(C=O)cc2)c(OC)c1,-21,4,-2,0,34,2,·,·
CN(C(=O)COC(=O)c1cc(-c2ccc(Cl)s2)nc2ccccc12)C1CCS(=O)(=O)C1 (stereo not given),-4,1,1,0,64*,-10,13,-2
COCCOC(=O)c1c(C)n(C)c2ccc(OC(=O)N3CCOCC3)cc12,0,-2,17,-3,15,·,·,·
CS(=O)(=O)N1CCN(C(=O)c2cc(-c3cccnc3)nc3ccc(Br)cc23)CC1,-6,9,6,2,64*,9,-15,-6
O=C(Nc1ccc(NC(=O)c2cccs2)c(Cl)c1)c1cccs1,-11,-6,-1,-4,55*,11,-6,-1
COc1ccc(NC(=S)N(CCCN2CCCC(C)C2)Cc2cccs2)cc1 (stereo not given),6,-6,2,-6,54*,4,5,-7
O=C(Cn1nnc(-c2ccc(N3CCOCC3)cc2)n1)c1ccc(F)cc1,-44,·,·,·,·,·,·,·
Cc1cc(C)c(NC(=O)CC(=O)c2ccccc2)c(Cl)c1,-16,3,-1,-1,-12,3,11,-5
O=C(NC1CCCC1)c1cccc(S(=O)(=O)N2CCCC2)c1,4,7,0,·,0,·,·,·
CCOc1ccc(C(=O)NC(=S)Nc2ccc(NC(=O)c3ccco3)c(C)c2)cc1[N+](=O)[O-],4,0,0,-2,100*,-15,1,-2
CC1CC(C)CN(C(=O)COC(=O)c2nccnc2N)C1 (stereo not given),0,2,6,·,63*,·,14,1
SMILES,HGIII-sPLA2 inh,HTR2A ag,NRP1-CendR mod,M18AAP inhibitor,Arr AP2 block,Hep lipid drop,Arr AP2 CP1,GST GSH counter
COC(=O)C1=C(C(=O)OC)[C@@H]2N(C)c3ccccc3[C@@]23C[C@@H](CO)N(C(=O)c2cccs2)C3=N1,-1,7,18,·,20,·,·,·
O=C(NCc1cccc(F)c1)C1CCC(=O)N(CCc2cccc(F)c2)C1 (stereo not given),2,-5,5,-4,-5,14,-16,·
COC(=O)[C@]12C[C@H](CC(=O)NCc3ccc(C)o3)C(=O)N(CCC3=CCCCC3)C1=C[C@H](C(C)C)O[C@@H]2C1CC1,-8,·,·,·,·,·,·,·
COc1ccc(CC(=O)N(C)Cc2ccc(Cl)cc2)cc1S(=O)(=O)N1CCOCC1,-4,0,0,·,64*,·,16,0
Cc1c(C)n(Cc2ccccc2)c2ncnc(NCCN(C)C)c12,-20,-6,9,-4,32,·,·,·
COc1cc(C)ccc1S(=O)(=O)NC(=O)C1(C)CCN1C(=O)c1ccc(C(F)(F)F)nc1C (stereo not given),-2,3,-7,·,·,·,·,·
CCc1nc2c(OCCOc3ccc(F)cc3)cccn2c1N(C)C(=O)CC(C)C,-4,9,5,·,·,·,·,·
N#CN1C2CCC1CC(O)(c1ccccc1)C2 (stereo not given),·,-3,11,·,·,·,·,·
Cc1cc(C)n(CCNC(=O)[C@H]2O[C@@H](n3ccc(=O)[nH]c3=O)[C@H](O)[C@@H]2O)n1,13,2,4,·,·,·,·,·
